Values after ≈ are worked out from the molar mass of the structure shown.
Legend:
PA-1 = experiment: Cytotoxicity against human PA-1 cells after 72 hrs by MTT assay; assay type: functional, cell-based; details: PA-1, 72 h
How it was run: (§1)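 Cells harvested from 70–80% confluent cultures by trypsin/EDTA and seeded at 5000 cells/well in DMEM for 24 h. Compounds were dissolved in DMSO and diluted in medium to 0.5–20, with final DMSO below 1%. After 72 h at CO2, MTT was added for 3 h at 37 °C. Medium was replaced with DMSO and OD read at 540 nm. IC50 ± SD, three independent experiments.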

DU-145 = experiment: Cytotoxicity against human DU145 cells after 72 hrs by MTT assay; assay type: functional, cell-based; details: DU-145, 72 h; how it was run: as §1
SW-620 = experiment: Cytotoxicity against human SW620 cells after 72 hrs by MTT assay; assay type: functional, cell-based; details: SW-620, 72 h; how it was run: as §1
K562 = experiment: Cytotoxicity against human K-562 cells after 72 hrs by MTT assay; assay type: functional, cell-based; details: K562, 72 h
MIA PaCa-2 [1] = experiment: Cytotoxicity against human MIA PaCa2 cells after 72 hrs by MTT assay; assay type: functional, cell-based; details: MIA PaCa-2, 72 h; how it was run: as §1
HBL-100 = experiment: Cytotoxicity against human HBL100 cells after 72 hrs by MTT assay; assay type: functional, cell-based; details: HBL-100, 72 h; how it was run: as §1
A549 = experiment: Cytotoxicity against human A549 cells after 72 hrs by MTT assay; assay type: functional, cell-based; details: A549, 72 h; how it was run: as §1
NIH3T3 [2] = experiment: Cytotoxicity against mouse NIH3T3 cells after 72 hrs by MTT assay; assay type: cell-based; details: NIH3T3, 72 h; how it was run: as §1
NIH3T3 [3] = experiment: Selectivity index, ratio of IC50 for mouse NIH3T3 cells to IC50 for human SW620 cells; assay type: functional
MIA PaCa-2 [4] = experiment: Selectivity index, ratio of IC50 for mouse NIH3T3 cells to IC50 for human MIA PaCa2 cells; assay type: functional

SMILES | IC50 (PA-1) | IC50 (DU-145) | IC50 (SW-620) | IC50 (K562) | IC50 (MIA PaCa-2 [1]) | IC50 (HBL-100) | IC50 (A549) | IC50 (NIH3T3 [2]) | Ratio IC50 (NIH3T3 [3]) | Ratio IC50 (MIA PaCa-2 [4])
CC(C)[C@@H]1CC[C@]2(C(=O)O)CC[C@]3(C)[C@H](CC[C@@H]4[C@@]5(C)Cc6c([nH]c7ccc(Cl)cc67)C(C)(C)[C@@H]5CC[C@]43C)[C@@H]12 | 6.6 µg/mL (≈ 11.7 µM) | 6.5 µg/mL (≈ 11.5 µM) | 5.9 µg/mL (≈ 10.5 µM) | > 20 µg/mL | 15.2 µg/mL (≈ 26.9 µM) | > 20 µg/mL | 8.8 µg/mL (≈ 15.6 µM) | 19 µg/mL (≈ 33.7 µM) | – | –
C=C(C)[C@@H]1CC[C@]2(C(=O)NCC(=O)O)CC[C@]3(C)[C@H](CC[C@@H]4[C@@]5(C)Cc6c([nH]c7ccccc67)C(C)(C)[C@@H]5CC[C@]43C)[C@@H]12 | 3 µg/mL (≈ 5.13 µM) | 7 µg/mL (≈ 12 µM) | 8.7 µg/mL (≈ 14.9 µM) | 11.9 µg/mL (≈ 20.4 µM) | 0.67 µg/mL (≈ 1.15 µM) | > 20 µg/mL | 3.53 µg/mL (≈ 6.04 µM) | 0.68 µg/mL (≈ 1.16 µM) | – | –
C=C(C)[C@@H]1CC[C@]2(C(=O)O)CC[C@]3(C)[C@H](CC[C@@H]4[C@@]5(C)Cc6c([nH]c7c(Cl)cccc67)C(C)(C)[C@@H]5CC[C@]43C)[C@@H]12 | 6.39 µg/mL (≈ 11.4 µM) | 11.7 µg/mL (≈ 20.7 µM) | 2 µg/mL (≈ 3.56 µM) | 9.26 µg/mL (≈ 16.5 µM) | 11.6 µg/mL (≈ 20.6 µM) | 11.8 µg/mL (≈ 21 µM) | 8.7 µg/mL (≈ 15.5 µM) | 11.8 µg/mL (≈ 21 µM) | 6 | –
CC(C)[C@@H]1CC[C@]2(C(=O)O)CC[C@]3(C)[C@H](CC[C@@H]4[C@@]5(C)Cc6c(oc7ccccc67)C(C)(C)[C@@H]5CC[C@]43C)[C@@H]12 | > 20 µg/mL | > 20 µg/mL | > 20 µg/mL | 15.3 µg/mL (≈ 28.8 µM) | 8.8 µg/mL (≈ 16.6 µM) | > 20 µg/mL | 7.1 µg/mL (≈ 13.4 µM) | 20 µg/mL (≈ 37.7 µM) | – | –
C=C(C)[C@@H]1CC[C@]2(C(=O)O)CC[C@]3(C)[C@H](CC[C@@H]4[C@@]5(C)Cc6c([nH]c7ccc(Cl)cc67)C(C)(C)[C@@H]5CC[C@]43C)[C@@H]12 | 2.5 µg/mL (≈ 4.45 µM) | 4.9 µg/mL (≈ 8.72 µM) | 2.7 µg/mL (≈ 4.8 µM) | 9.61 µg/mL (≈ 17.1 µM) | 2.44 µg/mL (≈ 4.34 µM) | 11.8 µg/mL (≈ 20.9 µM) | 7.14 µg/mL (≈ 12.7 µM) | 4.6 µg/mL (≈ 8.18 µM) | – | 2
C=C(C)[C@@H]1CC[C@]2(C(=O)O)CC[C@]3(C)[C@H](CC[C@@H]4[C@@]5(C)Cc6c([nH]c7ccccc67)C(C)(C)[C@@H]5CC[C@]43C)[C@@H]12 | 6.01 µg/mL (≈ 11.4 µM) | 8.86 µg/mL (≈ 16.8 µM) | 5.15 µg/mL (≈ 9.76 µM) | 10 µg/mL (≈ 19 µM) | 6.7 µg/mL (≈ 12.7 µM) | 10.3 µg/mL (≈ 19.5 µM) | 7.6 µg/mL (≈ 14.4 µM) | 6.9 µg/mL (≈ 13.1 µM) | – | –
C=C(C)[C@@H]1CC[C@]2(C(=O)NCC(=O)O)CC[C@]3(C)[C@H](CC[C@@H]4[C@@]5(C)Cc6c([nH]c7ccc(Cl)cc67)C(C)(C)[C@@H]5CC[C@]43C)[C@@H]12 | 6.66 µg/mL (≈ 10.8 µM) | 10.3 µg/mL (≈ 16.7 µM) | 10.4 µg/mL (≈ 16.8 µM) | > 20 µg/mL | 10.7 µg/mL (≈ 17.3 µM) | 16.5 µg/mL (≈ 26.6 µM) | 12.4 µg/mL (≈ 20 µM) | 11.2 µg/mL (≈ 18.1 µM) | – | –
C=C(C)[C@@H]1CC[C@]2(C(=O)O)CC[C@]3(C)[C@H](CC[C@@H]4[C@@]5(C)Cc6c([nH]c7cc(Cl)cc(Cl)c67)C(C)(C)[C@@H]5CC[C@]43C)[C@@H]12 | > 20 µg/mL | > 20 µg/mL | > 20 µg/mL | > 20 µg/mL | > 20 µg/mL | > 20 µg/mL | 5.5 µg/mL (≈ 9.22 µM) | 4.1 µg/mL (≈ 6.87 µM) | – | –
CC(C)[C@@H]1CC[C@]2(C(=O)O)CC[C@]3(C)[C@H](CC[C@@H]4[C@@]5(C)Cc6c(n(C)c7ccccc67)C(C)(C)[C@@H]5CC[C@]43C)[C@@H]12 | > 20 µg/mL | > 20 µg/mL | > 20 µg/mL | 10.8 µg/mL (≈ 20 µM) | 5.4 µg/mL (≈ 9.93 µM) | 14.1 µg/mL (≈ 26 µM) | 6.5 µg/mL (≈ 12 µM) | > 20 µg/mL | – | –
C=C(C)[C@@H]1CC[C@]2(C(=O)O)CC[C@]3(C)[C@H](CC[C@@H]4[C@@]5(C)Cc6c([nH]c7c(F)cccc67)C(C)(C)[C@@H]5CC[C@]43C)[C@@H]12 | – | > 20 µg/mL | > 20 µg/mL | 8.7 µg/mL (≈ 15.9 µM) | 3.3 µg/mL (≈ 6.05 µM) | 3.5 µg/mL (≈ 6.41 µM) | 3 µg/mL (≈ 5.5 µM) | 2.1 µg/mL (≈ 3.85 µM) | – | –
CC(C)[C@@H]1CC[C@]2(C(=O)O)CC[C@]3(C)[C@H](CC[C@@H]4[C@@]5(C)Cc6c([nH]c7ccc(F)cc67)C(C)(C)[C@@H]5CC[C@]43C)[C@@H]12 | > 20 µg/mL | > 20 µg/mL | 7.28 µg/mL (≈ 13.3 µM) | 14 µg/mL (≈ 25.6 µM) | 8.4 µg/mL (≈ 15.3 µM) | > 20 µg/mL | 8.89 µg/mL (≈ 16.2 µM) | 14.6 µg/mL (≈ 26.6 µM) | – | –
C=C(C)[C@@H]1CC[C@]2(C(=O)O)CC[C@]3(C)[C@H](CC[C@@H]4[C@@]5(C)Cc6c(n(C)c7ccccc67)C(C)(C)[C@@H]5CC[C@]43C)[C@@H]12 | > 20 µg/mL | 20 µg/mL (≈ 36.9 µM) | > 20 µg/mL | 7.73 µg/mL (≈ 14.3 µM) | 5.34 µg/mL (≈ 9.86 µM) | 19.5 µg/mL (≈ 36 µM) | 6.9 µg/mL (≈ 12.7 µM) | 15.1 µg/mL (≈ 27.9 µM) | – | –
C=C(C)[C@@H]1CC[C@]2(C(=O)O)CC[C@]3(C)[C@H](CC[C@@H]4[C@@]5(C)Cc6c([nH]c7ccc(F)cc67)C(C)(C)[C@@H]5CC[C@]43C)[C@@H]12 | > 20 µg/mL | > 20 µg/mL | 9.16 µg/mL (≈ 16.8 µM) | 10.9 µg/mL (≈ 20.1 µM) | 17.4 µg/mL (≈ 31.9 µM) | > 20 µg/mL | 17.8 µg/mL (≈ 32.6 µM) | > 20 µg/mL | – | –
C=C(C)[C@@H]1CC[C@]2(C(=O)O)CC[C@]3(C)[C@H](CC[C@@H]4[C@@]5(C)Cc6c([nH]c7ccc(OC)cc67)C(C)(C)[C@@H]5CC[C@]43C)[C@@H]12 | 5.8 µg/mL (≈ 10.4 µM) | 5.75 µg/mL (≈ 10.3 µM) | 8.4 µg/mL (≈ 15.1 µM) | > 20 µg/mL | 6.4 µg/mL (≈ 11.5 µM) | 12.8 µg/mL (≈ 22.9 µM) | 8.2 µg/mL (≈ 14.7 µM) | 7.5 µg/mL (≈ 13.4 µM) | – | –
C=C(C)[C@@H]1CC[C@]2(C(=O)O)CC[C@]3(C)[C@H](CC[C@@H]4[C@@]5(C)CC[C@H](O)C(C)(C)[C@@H]5CC[C@]43C)[C@@H]12 [BETULINIC ACID] | 11.5 µg/mL (≈ 25.2 µM) | > 20 µg/mL | 13.3 µg/mL (≈ 29 µM) | 3.25 µg/mL (≈ 7.12 µM) | 10.3 µg/mL (≈ 22.6 µM) | 5.02 µg/mL (≈ 11 µM) | 3 µg/mL (≈ 6.57 µM) | 4.37 µg/mL (≈ 9.57 µM) | – | –

Source: ChEMBL document CHEMBL1144169, “Synthesis and cytotoxic activity of heterocyclic ring-substituted betulinic acid derivatives” (Bioorg Med Chem Lett, 2008)
